Test [1] concerns the target T1, D(2) dopamine receptor (Bos taurus, UniProt P20288). In words: Inhibitory activity against dopamine receptor D2 in calf caudate tissue using [3H]spiperone.
For test [2], the system named is Mus musculus. In words: Effective dose required to evoke catalepsy in mouse when administered perorally. It counts as functional. The method in brief:
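CFW mice (21–23 g), groups of three, oral dosing in water or 0.5% carboxymethylcellulose. Scored at 0.25, 2.5 and 5.0 h for holding one hind limb on a 2 cm rubber bung and staying on a vertical grid. EDmin is the dose below which no catalepsy occurred at any time.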

For test [3], the system named is Mus musculus. Kind of test: Effective dose required to produce hypothermia in mouse when administered peroral. It counts as functional. The method in brief:
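Rectal temperature recorded in groups of three CFW mice (21–23 g) at 0.25, 2.5 and 5.0 h after oral compound (water or 0.5% carboxymethylcellulose). Changes in group mean temperature from the initial mean were summed over the three times. Hypothermia was taken as a summed mean fall >4 °C.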

The target in test [4] is Muscarinic acetylcholine receptor. In words: Inhibitory activity against muscarinic cholinergic receptors in male olac rat brain, using [3H]QNB as the radioligand.
Test [5] relates to Rattus norvegicus. Kind of test: Effective dose against muscular incoordination in rats determined by rotarod test when administered peroral. It counts as functional. Put shortly:
(§1)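 Male Olac Wistar rats (140–150 g), fed and watered ad libitum, in groups of five, dosed orally (water solution or 0.5% carboxymethylcellulose suspension). Tested at 1 and 2 h on a horizontal rod rotating at 2 rpm, 32 mm diameter, with a 30 s cutoff.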
(In general: The rotarod test checks motor coordination on a turning rod.)

The species entered for test [6] is Rattus norvegicus. Kind of test: Inhibition of conditioned avoidance response in rats, peroral dose. The format is functional.
Test [7] deals with T1, D(2) dopamine receptor. In words: Inhibitory activity against Dopamine receptor D2 in calf caudate tissue, using [3H]spiperone as the radioligand.
The target in test [8] is Muscarinic acetylcholine receptor. Kind of test: Inhibitory activity against Muscarinic acetylcholine receptor in male olac rat brain, using [3H]-QNB as the radioligand.
The subject of test [9] is Rattus norvegicus. Kind of test: Effective dose against muscular incoordination in rats determined by rotarod test when administered perorally. The format is functional. The method in brief:
as §1

Test [10] has as its target T1, D(2) dopamine receptor. Kind of test: Inhibitory activity Dopamine receptor D2 in calf caudate tissue, using [3H]spiperone as the radioligand.
Test [11] concerns Rattus norvegicus. Kind of test: Effective dose against muscular in coordination in rats determined by rotarod test when administered peroral. The format is functional. Put shortly: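 Male Olac Wistar rats (140–150 g), fed and watered ad libitum, groups of five; compound in distilled water or 0.5% carboxymethylcellulose given orally. Tested at 1 and 2 h on horizontal rod rotating at 2 rpm (32 mm diameter), time on rod recorded up to 30 s.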

For orientation: IC50 means the midpoint of a concentration-inhibition curve. A higher IC50 goes with lower potency.

T1 sequence (P20288 whole entry): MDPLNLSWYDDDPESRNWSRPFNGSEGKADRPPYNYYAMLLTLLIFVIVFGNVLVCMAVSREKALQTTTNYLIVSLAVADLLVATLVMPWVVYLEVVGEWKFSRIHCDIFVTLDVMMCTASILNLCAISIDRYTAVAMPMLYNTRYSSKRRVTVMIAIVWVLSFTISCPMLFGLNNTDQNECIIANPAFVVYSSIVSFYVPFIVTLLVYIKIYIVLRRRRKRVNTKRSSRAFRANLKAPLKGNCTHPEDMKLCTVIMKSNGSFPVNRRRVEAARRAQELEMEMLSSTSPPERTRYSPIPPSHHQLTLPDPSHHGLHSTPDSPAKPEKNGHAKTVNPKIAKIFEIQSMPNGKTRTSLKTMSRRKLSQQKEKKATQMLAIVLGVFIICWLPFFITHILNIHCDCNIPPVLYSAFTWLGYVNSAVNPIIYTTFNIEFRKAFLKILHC

Consider `CN1CCN(C2=Nc3cc(F)ccc3Nc3c2ncn3C2CCCCC2)CC1`, for which the IC50 was over 10000 nM on D(2) dopamine receptor [1] and over 100000 nM in [4]. The EDmin with Mus musculus [2] was over 400 mg/kg; in the test with Mus musculus [3] it was 200 mg/kg; in the test with Rattus norvegicus [5] it was over 50 mg/kg; in the test listed under Rattus norvegicus [6] it was over 50 mg/kg.

`CN1CCN(C2=Nc3cc(F)ccc3Nc3nn(C)nc32)CC1`: the 50% inhibitory concentration (IC50) on D(2) dopamine receptor [7] was 840 nM; in test [8] it was over 1000 nM. Also, the EDmin in the test on Mus musculus [2] is 25 mg/kg; in the test with Mus musculus [3], 12.5 mg/kg; in the test with Rattus norvegicus [9] it was 20 mg/kg; in the test filed under Rattus norvegicus [6], 5 mg/kg.

`CN1CCN(C2=Nc3cc(Cl)c(Cl)cc3Nc3nn(C)nc32)CC1`: the results for the IC50 (on D(2) dopamine receptor [7]; in test [8]) were 2300 nM and over 1000 nM, respectively. The EDmin in the test with Mus musculus [2] was 100 mg/kg; in the test with Mus musculus [3] it was 50 mg/kg; in the test with Rattus norvegicus [5], over 50 mg/kg; in the test listed under Rattus norvegicus [6], over 20 mg/kg.

Consider `Cc1nc2c(n1C)C(N1CCN(C)CC1)=Nc1cc(F)ccc1N2`, for which the IC50 was over 10000 nM on D(2) dopamine receptor [1] and over 1000 nM in test [4]. Moreover, the EDmin is over 200 mg/kg with Mus musculus [2], 50 mg/kg in the test on Mus musculus [3], over 50 mg/kg in the test with Rattus norvegicus [5] and over 50 mg/kg in the test filed under Rattus norvegicus [6].

For the compound `CN1CCN(C2=Nc3ccccc3Nc3c2nnn3C)CC1`, the IC50 at D(2) dopamine receptor [7] is over 10000 nM. This compound gave an EDmin in the test filed under Rattus norvegicus [6] of over 50 mg/kg.

Turning to `CN1CCN(C2=Nc3cc(Br)ccc3Nc3nn(C)nc32)CC1`, the figures for the IC50 (at D(2) dopamine receptor [10]; in [8]) were 300 nM and 4000 nM, respectively. Further, the EDmin amounted to 12.5 mg/kg with Mus musculus [2], 12.5 mg/kg in the test with Mus musculus [3], 5 mg/kg in the test with Rattus norvegicus [5] and 5 mg/kg in the test listed under Rattus norvegicus [6].

In the case of `CCn1cnc2c1Nc1ccc(F)cc1N=C2N1CCN(C)CC1`, the 50% inhibitory concentration (IC50) on D(2) dopamine receptor [1] was over 10000 nM; in test [4] it was 61000 nM. Besides, the EDmin in the test with Mus musculus [2] was over 200 mg/kg; with Mus musculus [3], over 200 mg/kg; with Rattus norvegicus [5], over 50 mg/kg; in the test listed under Rattus norvegicus [6], over 50 mg/kg.

`CN1CCN(C2=Nc3ccccc3Nc3ncccc32)CC1`: the IC50 on D(2) dopamine receptor [7] is over 10000 nM. In the test with Mus musculus [3], the EDmin stood at 100 mg/kg.

For the compound `CCn1nc2c(n1)C(N1CCN(C)CC1)=Nc1cc(F)ccc1N2`, the IC50 is 180 nM on D(2) dopamine receptor [1] and over 1000 nM in [4]. Also, the EDmin in the test on Mus musculus [2] turned out to be 12.5 mg/kg; in the test with Mus musculus [3], 12.5 mg/kg; with Rattus norvegicus [5], 10 mg/kg; in the test filed under Rattus norvegicus [6] it was 5 mg/kg.

As to `CN1CCN(C2=Nc3cc(C(F)(F)F)ccc3Nc3nn(C)nc32)CC1`, the IC50 at D(2) dopamine receptor [7] is 1100 nM; in test [8], over 1000 nM. The EDmin in the test with Mus musculus [2] was 50 mg/kg; in the test with Mus musculus [3] it was 50 mg/kg; in the test with Rattus norvegicus [5], 25 mg/kg; in the test filed under Rattus norvegicus [6], over 25 mg/kg.

With `CN1CCN(C2=Nc3cc(F)ccc3Nc3c2ncn3C)CC1`, the values for the 50% inhibitory concentration (IC50) (at D(2) dopamine receptor [1]; in [4]) were over 100000 nM and 122000 nM, respectively. Moreover, the EDmin was over 400 mg/kg with Mus musculus [2], over 400 mg/kg in the test with Mus musculus [3], over 50 mg/kg in the test on Rattus norvegicus [5] and over 50 mg/kg in the test listed under Rattus norvegicus [6].

For the compound `CN1CCN(C2=Nc3ccccc3Nc3nn(C)nc32)CC1`, the figures for the IC50 (against D(2) dopamine receptor [1]; in test [4]) were 1420 nM and over 1000 nM, respectively. The EDmin is 25 mg/kg in the test on Mus musculus [2], 25 mg/kg with Mus musculus [3], over 50 mg/kg in the test with Rattus norvegicus [9] and 5 mg/kg in the test filed under Rattus norvegicus [6].

Take `CN1CCN(C2=Nc3cc(Cl)c(Cl)cc3Nc3ncccc32)CC1`: at D(2) dopamine receptor [7], the IC50 came to 9200 nM. Moreover, the results for the EDmin in the test on Mus musculus [2] and in the test on Mus musculus [3] were 50 mg/kg and 100 mg/kg, respectively.

Consider `CN1CCN(C2=Nc3cc(Cl)ccc3Nc3nn(C)nc32)CC1`, for which the IC50 at D(2) dopamine receptor [7] was 210 nM; in [8], 2600 nM. The EDmin with Mus musculus [2] is 12.5 mg/kg; in the test on Mus musculus [3], 6 mg/kg; in the test on Rattus norvegicus [5], over 10 mg/kg; in the test listed under Rattus norvegicus [6], 4 mg/kg.

In the case of `CN1CCN(C2=Nc3cc(F)ccc3Nc3ncn(C)c32)CC1`, the IC50 against D(2) dopamine receptor [1] is over 10000 nM; in [4], over 1000 nM. In addition, the EDmin in the test with Mus musculus [2] is 100 mg/kg; in the test with Mus musculus [3], 25 mg/kg; in the test with Rattus norvegicus [5] it was 40 mg/kg; in the test listed under Rattus norvegicus [6], over 20 mg/kg.

For `CCn1nc2c(n1)C(N1CCN(C)CC1)=Nc1cc(Cl)ccc1N2`, the values for the concentration for half-maximal inhibition (IC50) (against D(2) dopamine receptor [1]; in test [4]) were 67 nM and 2400 nM, respectively. In addition, the EDmin in the test on Mus musculus [2] is 12.5 mg/kg; with Mus musculus [3] it was 12.5 mg/kg; in the test with Rattus norvegicus [5], over 5 mg/kg; in the test listed under Rattus norvegicus [6], 5 mg/kg.

As for `CN1CCN(C2=Nc3cc(Cl)ccc3Nc3ccccc32)CC1` [CLOZAPINE], the EDmin in the test on Mus musculus [2] stood at 100 mg/kg; in the test with Mus musculus [3], 50 mg/kg; with Rattus norvegicus [11], 40 mg/kg; in the test listed under Rattus norvegicus [6], 30 mg/kg.

Turning to `Cc1cc2c(s1)Nc1ccc(F)cc1N=C2N1CCN(C)CC1` [FLUMEZAPINE], the EDmin came to 6.25 mg/kg in the test on Mus musculus [2], 1.6 mg/kg in the test on Mus musculus [3], 10 mg/kg in the test on Rattus norvegicus [5] and 5 mg/kg in the test listed under Rattus norvegicus [6]. The same compound returned an IC50 in test [4] of 80 nM.

These data come from ChEMBL document CHEMBL1124358, “Synthesis and pharmacological evaluation of CNS activities of [1,2,3]triazolo[4,5-b][1,5]-, imidazolo[4,5-b][1,5]-, and pyrido[2,3-b][1,5]benzodiazepines. 10-Piperazinyl-4H-1,2,3-triazolo[4,5-b][1,5]benzodiazepines with neuroleptic activity” (J Med Chem, 1989).
